From article PMC5417661 (Drug Design, Development and Therapy, 2017)

Tests used:
[1] = test system: cocultures of endothelial colony forming cells (ECFCs) and adipocyte derived stem cells (ADSCs); assay: Vascular tube formation assay, disruption of established cords; assay type: cell-based, human
Method in brief: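 Cocultures of GFP-labelled endothelial colony forming cells and adipocyte-derived stem cells were stimulated with VEGF (20 ng/mL) to form cords. Compounds were added to the established cords at 96 h. Images were taken every 6 h and scored for relative cord length and branch points. pIC50 came from a four-parameter logistic fit of area-under-curve data between 96 and 186 h.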

bovine tubulin protein = assay: In vitro tubulin polymerization assay; assay type: biochemical; settings: cell-free, 60 min
Method in brief: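 Commercial kit using bovine tubulin, cell-free. The test compound was tested at 1.0–10 µM. Vincristine and paclitaxel at 3.0 µM served as inhibition and stabilization controls. Compounds were dissolved in DMSO and diluted in sterile water to at most 0.1% DMSO, which was the solvent control. Polymerization was followed by a fluorescent reporter incorporated into microtubules and read continuously at 360/450 nm for 60 min.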

[2] = test system: A2780/Adr (drug resistant); assay: Fluorometric microculture cytotoxicity assay; assay type: cell-based, human; settings: for IC50 ratio (resistant vs sensitive cells): A2780/Adr vs A2780; for IC50: 72 h, A2780/Adr (drug resistant) ovarian carcinoma
Method in brief: (§1)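 FMCA with cells seeded into plates pre-loaded with compound and stored at −20°C or −80°C. Seeding was 1,000–2,500 (384-well) or 5,000–10,000 (96-well) cells/well. Culture media: RPMI 1640 for CCRF-CEM, A2780, A2780/Adr, BXPC-3, U-937 and RPMI 8226; McCoy's for HT29 and HCT116. After 72 h, plates were washed and given fluorescein diacetate buffer for 45 min, then fluorescence was read. Survival index = (treated − blank)/(control − blank); IC50 taken from curves.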

[3] = test system: developing blood vessels of chick embryo; assay: Ex ovo chicken embryo chorioallantoic membrane; assay type: in vivo; settings: for effect on blood vessel growth and integrity: 10 nM, vs DMSO vehicle; for growth of the blood vessels (change in relative surface area) / vascular integrity (discontinuity of the vessels): 50 nM, 24 and 48 h posttreatment, vs controls
Method in brief: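 Fertilized eggs incubated at 37.5°C and 60% humidity, then opened into 10 cm dishes on day 4. Two days later a 5 mm filter paper carrying test compound (10, 50, 200 nM), reference vascular disrupting agent or DMSO was laid on the CAM between two main vessels. Eggs were incubated 2 more days and photographed at 0, 24 and 48 h. Read-outs: relative surface area of vessels touching the paper, and disruption index (intact segments >10 mm).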

Caco-2 cell monolayers = assay: Caco-2 permeability assay; assay type: in vitro ADME, human
Method in brief: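 Caco-2 monolayers grown to confluence on collagen-coated polycarbonate transwell membranes. Buffer was HBSS with 10 mM HEPES and 15 mM glucose, pH 7.4; the receiver side also held 1% BSA. 5 μM test compound was dosed apically (A-to-B) or basolaterally (B-to-A) at 37°C, 5% CO2. Donor and receiver were sampled at 120 min, in duplicate. Co-applied Lucifer yellow checked integrity. High permeability: Papp A-to-B ≥1.0×10−6 cm/s.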

MCF10A cells = assay: Live cell microscopy; assay type: cell-based, human; settings: 50 nM, 30 cells
Method in brief: (§2)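 HCT116, HCT8 and MCF10A cells were given 50 nM test compound or a reference tubulin agent and imaged on an IncuCyte immediately and for 3 days, at 1 h intervals, in three replicates. Growth curves used mean confluence from six images per time point. Mitotic duration and mitotic fate were scored from time-lapse films: 10 cells per well, 30 cells per condition.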

OvCar-8 cells = assay: Time-lapse mitotic index and cell death index in OC cell lines; assay type: cell-based, human; settings: OvCar-8, 12.5 nM
Method in brief: (§3)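 Ovarian OvCar-8, OvCar-4 and CaOv-3 cells were time-lapse filmed for 3 days, starting immediately after adding 12.5 nM test compound, 12.5 nM paclitaxel or vehicle alone. Mitotic index and cell death index were scored from the films at 12, 24, 48 and 72 h.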

HCT8 cells = assay: Live cell microscopy; assay type: cell-based, human; settings: HCT8, 50 nM, 30 cells
Method in brief: as §2

[4] = test system: cocultures of endothelial colony forming cells (ECFCs) and adipocyte derived stem cells (ADSCs); assay: Vascular tube formation assay, neoangiogenic; assay type: cell-based, human; settings: 4.6 nM–10 µM, VEGF 20 ng/mL coapplied on day 0
Method in brief: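 Cocultures of GFP-labelled endothelial colony forming cells and adipocyte-derived stem cells (StemKit). Compounds were co-applied with VEGF (20 ng/mL) on day 0 to follow cord formation. Fluorescent and phase-contrast images (10×) were taken every 6 h for up to 8 days. Cord length (mm/mm2) and branch points were analysed from 3–6 separate samples per condition.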

CaOv-3 cells = assay: Time-lapse mitotic index and cell death index in OC cell lines; assay type: cell-based, human; settings: CaOv-3, 12.5 nM
Method in brief: as §3

[5] = test system: HCT116, HCT8 and MCF10A cells; assay type: cell-based, human
Method in brief: as §2

[6] = test system: panel of eight cancer cell lines; assay: FMCA, range over the panel of cancer cell lines; assay type: cell-based, human; settings: read-out: IC50, range over cell lines
Method in brief: as §1

A2780 xenograft = assay: Human OC cell xenograft study; assay type: in vivo, NMRI nu/nu female nude mice
OvCar-4 cells = assay: Time-lapse mitotic index and cell death index in OC cell lines; assay type: cell-based, human
[7] = Plasma levels in the maximal tolerated dose study; assay type: in vivo, NMRI nu/nu female mice
Method in brief: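 In the maximal tolerated dose study, female NMRI nu/nu mice received test compound PO at 10, 20 or 40 mg/kg. Plasma concentrations were measured 1 and 4 h after dosing.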

HCT116 cells = assay: Live cell microscopy; assay type: cell-based, human; settings: HCT116, 50 nM, 30 cells
Method in brief: as §2

## Cc1ccc(C(=O)Nc2ccc(S(=O)(=O)O)c3cc(S(=O)(=O)O)cc(S(=O)(=O)O)c23)cc1NC(=O)c1cccc(NC(=O)Nc2cccc(C(=O)Nc3cc(C(=O)Nc4ccc(S(=O)(=O)O)c5cc(S(=O)(=O)O)cc(S(=O)(=O)O)c45)ccc3C)c2)c1 [suramin, reference compound]
[1]; 100 µM, added at t=96 h
  effect on established cords: complete regression of established cords

## CC[C@]1(O)C[C@H]2CN(CCc3c([nH]c4ccccc34)[C@@](C(=O)OC)(c3cc4c(cc3OC)N(C=O)[C@H]3[C@@](O)(C(=O)OC)[C@H](OC(C)=O)[C@]5(CC)C=CCN6CC[C@]43[C@@H]65)C2)C1 [VinC, vincristine]
Bovine tubulin protein; 3.0 µM
  effect on tubulin polymerization: suppress tubulin heterodimer polymerization
[2]
  IC50 ratio (resistant vs sensitive cells): 955
[2]; Homo sapiens, A2780 ADR
  IC50: 210 nM

## COc1ccc(/C=C\c2cc(OC)c(OC)c(OC)c2)cc1O [Combretastatin A4, reference compound]
[3]
  effect on blood vessel growth and integrity: ineffective
  growth of the blood vessels (change in relative surface area): significantly suppressed
  vascular integrity (discontinuity of the vessels): significantly suppressed

## COc1ccc2[nH]cc(CCNc3nccc(Nc4cccc5c4ccn5C)n3)c2c1 [NOV202]
Bovine tubulin protein; 1.0 µM
  effect on tubulin polymerization: slowed down the rate of the polymerization, but could not suppress it
Bovine tubulin protein; 3.0 µM
  effect on tubulin polymerization: suppress tubulin heterodimer polymerization
Bovine tubulin protein; 10 µM
  effect on tubulin polymerization: block the polymerization almost completely
Caco-2 cell monolayers; bi-directional Caco-2
  Efflux ratio: 1.0
Caco-2 cell monolayers; significant efflux: efflux ratio >3.0 and Papp B-to-A ≥1.0×10^−6 cm/s
  Efflux substrate: no significant efflux
MCF10A cells
  average duration of mitosis: 16.4 ± 5.2 h
[1]; four-parameter logistic fit of AUC between 96 and 186 h, VEGF 20 ng/mL
  pIC50, disruption of VEGF stimulated established cords: 8.3
OvCar-8 cells; 12 h
  mitotic index (MI): 27.0%±4.0%
OvCar-8 cells; 24 h
  cell death index (CDI): 29.0%±9.0%
OvCar-8 cells; 48 h
  cell death index (CDI): 31.0%±10.5%
OvCar-8 cells; 72 h
  cell death index (CDI): 30.0%±2.3%
HCT8 cells
  average duration of mitosis: 11.8 ± 3.1 h
[3]
  effect on blood vessel growth and integrity: ineffective
  growth of the blood vessels (change in relative surface area): significantly suppressed
  vascular integrity (discontinuity of the vessels): significantly suppressed
[4]
  VEGF-induced cord (tube) formation: completely inhibit tube formation
CaOv-3 cells; 12 h
  mitotic index (MI): 12.7%±2.5%
CaOv-3 cells; 24 h
  cell death index (CDI): 46.0%±1.7%
CaOv-3 cells; 48 h
  cell death index (CDI): 68.7%±4.2%
CaOv-3 cells; 72 h
  cell death index (CDI): 77.0%±4.6%
[5]; 50 nM, filmed for 3 days
  cell population growth (cell confluency): strong growth suppression
[5]; 15–50 nM, data not shown
  effect on interphase and mitotic microtubule networks: markedly disrupted or completely wiped out
[6]
  IC50: 2.3 to 12 nM
A2780 xenograft; PO 40 mg/kg, 5 days on/2 days off, comparable to paclitaxel 24 mg/kg IV
  effect on tumor volume: clear antitumor effect
A2780 xenograft; PO 10, 20, 40 mg/kg during the treatment
  tolerability by body weight measurements: well tolerated
[2]
  IC50: 2.3 nM
  IC50 ratio (resistant vs sensitive cells): 0.96
OvCar-4 cells; OvCar-4, 12.5 nM, 12 h
  mitotic index (MI): 24.0%±9.5%
OvCar-4 cells; OvCar-4, 12.5 nM, 24 h
  cell death index (CDI): 13.7%±1.5%
OvCar-4 cells; OvCar-4, 12.5 nM, 48 h
  cell death index (CDI): 16.3%±2.1%
OvCar-4 cells; OvCar-4, 12.5 nM, 72 h
  cell death index (CDI): 12.0%±1.0%
OvCar-4 cells; OvCar-4, 50 nM, 24 h
  cell death index (CDI): 28.7%±6.8%
OvCar-4 cells; OvCar-4, 50 nM, 48 h
  cell death index (CDI): 48.3%±10.7%
OvCar-4 cells; OvCar-4, 50 nM, 72 h
  cell death index (CDI): 59.3%±13.2%
[7]; PO 10 mg/kg, 1 h post-dosing
  plasma concentration: 21 nM
[7]; PO 10 mg/kg, 4 h post-dosing
  plasma concentration: 17 nM
[7]; PO 20 mg/kg, 1 h post-dosing
  plasma concentration: 54 nM
[7]; PO 20 mg/kg, 4 h post-dosing
  plasma concentration: 29 nM
[7]; PO 40 mg/kg, 1 h post-dosing
  plasma concentration: 309 nM
[7]; PO 40 mg/kg, 4 h post-dosing
  plasma concentration: 76 nM
HCT116 cells
  average duration of mitosis: 26.2 ± 7.1 h

## CCC[C@H](Nc1nc(-c2ccc(NC(=O)NCC)c(OC)c2)ncc1C)c1cccnc1 [CYT997, lexibulin]
[2]
  IC50 ratio (resistant vs sensitive cells): 3.35
[2]; Homo sapiens, A2780 ADR
  IC50: 183 nM

## CC(=O)O[C@H]1C(=O)[C@@]2(C)[C@H]([C@H](OC(=O)c3ccccc3)[C@]3(O)C[C@H](OC(=O)[C@H](O)[C@@H](NC(=O)c4ccccc4)c4ccccc4)C(C)=C1C3(C)C)[C@]1(OC(C)=O)CO[C@@H]1C[C@@H]2O [PTX, paclitaxel]
Bovine tubulin protein; 3.0 µM
  effect on tubulin polymerization: effective stabilizer of tubulin polymerization
[2]
  IC50 ratio (resistant vs sensitive cells): 3,115
[2]; Homo sapiens, A2780 ADR
  IC50: 810 nM
